Results on one molecule are retold here after ChEMBL document CHEMBL4706762, “Massively Parallel Optimization of the Linker Domain in Small Molecule Dimers Targeting a Toxic r(CUG) Repeat Expansion” (ACS Med Chem Lett, 2021).

Active and inactive are the calls of the source. The calls are words filed in the database; no cut-off is given here. Where only a bound is given, the exact number is not on record here.

The subject of assay [1] is Myotube. The assay can be described thus: Effect on MBNL1 exon 5 splicing in wild type human myotubes at 0.04 to 1 uM measured after 48 hrs by RT-qPCR analysis. In kind it is functional. Conditions: dose 0.04-1 µM.
Assay [2] deals with r(CUG) repeat expansion. The assay can be described thus: Binding affinity to SORCS2 r(CUG)7 RNA repeat in DM1 patient-derived myotubes at 1 uM measured after 48 hrs by RT-qPCR analysis. Conditions: Homo sapiens, Myotube. In a few lines: (§1)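 Transcript levels, either DMPK or r(CUG) repeat-containing mRNAs, quantified by RT-qPCR in treated DM1 myotubes; n = 6, one-way ANOVA.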

In assay [3] the test system is r(CUG) repeat expansion. Description: Binding affinity to r(CUG)exp RNA repeat in DM1-patient derived myotubes assessed as reduction in number of r(CUG)exp-MBNL1 foci at 1 uM measured after 48 hrs by RNA fluorescence in situ hybridization assay. Set-up: scale not given: the % may be the effect or the level left. The conditions noted are these: Homo sapiens, Myotube. A digest of the protocol:
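Nuclear foci counted in DM1 myotubes by confocal imaging: MBNL1 by immunofluorescence, r(CUG)exp by RNA FISH. Foci per nucleus from 40 nuclei per replicate, n = 3; Student's t-test.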

Assay [4] deals with r(CUG) repeat expansion. Description: Binding affinity to MAP3K4 r(CUG)11 RNA repeat in DM1 patient-derived myotubes at 1 uM measured after 48 hrs by RT-qPCR analysis. Format: tissue-based. The conditions noted are these: Homo sapiens, Myotube. In a few lines:
as §1

Assay [5] relates to Myotube. Description: Effect on DMPK transcription in wild type human myotubes at 0.04 to 1 uM measured after 48 hrs by RT-qPCR analysis. In kind it is functional. Conditions: dose 0.04-1 µM.
Assay [6] deals with r(CUG) repeat expansion. The assay can be described thus: Binding affinity to r(CUG)12 RNA repeat (unknown origin) measured after 10 mins by fluorescence assay. In kind it is nucleic-acid assay.
Assay [7] has as its system r(CUG) repeat expansion. Description: Binding affinity to SCUBE2 r(CUG)7 RNA repeat in DM1 patient-derived myotubes at 1 uM measured after 48 hrs by RT-qPCR analysis. Conditions: Homo sapiens, Myotube. In a few lines:
as §1

Assay [8] deals with r(CUG) repeat expansion. Description: Binding affinity to CASK r(CUG)16 RNA repeat in DM1 patient-derived myotubes at 1 uM measured after 48 hrs by RT-qPCR analysis. The conditions noted are these: Homo sapiens, Myotube. A digest of the protocol:
as §1

Assay [9] can be described thus: Reduction in DMPK transcription in DM1-patient derived myotubes at 0.04 to 1 uM measured after 48 hrs by RT-qPCR analysis. On the set-up: scale not given: the % may be the effect or the level left. Conditions: dose 0.04-1 µM. Format: functional, Homo sapiens, Myotube. A digest of the protocol:
as §1

In assay [10] the test system is Myotube. The assay can be described thus: Effect on alternative splicing of MAP4K4 exon 22a in DM1-patient derived myotubes at 0.04 to 1 uM measured after 48 hrs by RT-qPCR analysis. In kind it is functional. Conditions: Homo sapiens, dose 0.04-1 µM.
The test system of assay [11] is Nucleic Acid. The assay can be described thus: Binding affinity to r(CG)8 RNA repeat (unknown origin) measured after 10 mins by fluorescence assay. Format: nucleic-acid assay.
The subject of assay [12] is r(CUG) repeat expansion. Description: Binding affinity to r(CUG)exp RNA repeat in DM1-patient derived myotubes assessed as improvement in MBNL1 exon 5 splicing defect at 0.04 to 1 uM measured after 48 hrs by RT-qPCR analysis relative to control. In kind it is tissue-based. Conditions: Homo sapiens, Myotube, dose 0.04-1 µM. A digest of the protocol:
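Dose–response for MBNL1 exon 5 splicing rescue in DM1 patient myotubes (1300 r(CUG) repeats) after 48 h treatment; n = 6, SD, one-way ANOVA.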

Assay [13] relates to r(CUG) repeat expansion. The assay can be described thus: Binding affinity to LRP8 r(CUG)11 RNA repeat repeat in DM1 patient-derived myotubes at 1 uM measured after 48 hrs by RT-qPCR analysis. The conditions noted are these: Homo sapiens, Myotube. In a few lines:
as §1

For assay [14], the system named is r(CUG) repeat expansion. The assay can be described thus: Binding affinity to [5'-32P]-r(CUG)10 RNA (unknown origin) assessed as induction of RNA cleavage at 5 uM measured after 24 hrs by gel electrophoresis method relative to control. Format: nucleic-acid assay. A digest of the protocol: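 5′-radiolabeled r(CUG)10 incubated with agent; cleavage fragments resolved by gel electrophoresis; n = 3, one-way ANOVA.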

Assay [15] relates to r(CUG) repeat expansion. The assay can be described thus: Binding affinity to wild-type DMPK r(CUG)20 RNA repeat in DM1 patient-derived myotubes at 1 uM measured after 48 hrs by RT-qPCR analysis. Conditions: Homo sapiens, Myotube. A digest of the protocol:
as §1

For the molecule `CNCCCCN(CC(=O)N(CCN)CC(=O)N(CCCNC(=O)CCCOc1cccc(-c2nc3ccc(-c4nc5cc(N6CCN(C)CC6)ccc5[nH]4)cc3[nH]2)c1)CC(=O)NCCCCCC(=O)NCCCCNCCCNC(=O)c1csc(-c2csc(CCNC(=O)[C@@H](NC(=O)[C@@H](C)[C@H](O)[C@@H](C)NC(=O)[C@@H](NC(=O)c3nc([C@H](CC(N)=O)NC[C@H](N)C(N)=O)nc(N)c3C)[C@@H](O[C@@H]3O[C@@H](CO)[C@@H](O)[C@H](O)[C@@H]3O[C@@H]3O[C@H](CO)[C@@H](O)[C@H](OC(N)=O)[C@@H]3O)c3cnc[nH]3)[C@@H](C)O)n2)n1)C(=O)CN(C)C(=O)CN(CCCn1ccnc1)C(=O)CCCOc1cccc(-c2nc3ccc(-c4nc5cc(N6CCN(C)CC6)ccc5[nH]4)cc3[nH]2)c1`, the outcome in assay [1], in [2], in [4], in assay [5], in assay [7] and in assay [8] was inactive. Besides, the result in assay [10], in assay [11], in assay [13] and in assay [15] was inactive. For the same molecule, the Activity in assay [3] was 30%; in assay [9] it was 35%; in assay [12], 30%; in [14], over 70%. Further, in [6], the concentration giving a half-maximal response (EC50) is 120 nM.
